Test results reported in ChEMBL document CHEMBL1140473, “Novel potent macrocyclic inhibitors of the hepatitis C virus NS3 protease: use of cyclopentane and cyclopentene P2-motifs” (Bioorg Med Chem, 2007).

What was measured:
[1] = Inhibition of HCV 1a recombinant full length NS3/4A protease; set-up: species or system Hepatitis C virus subtype 1a
Method in brief: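 Preincubated 30 min at room temperature, then started with 2 μM FRET substrate RET S1. Fluorescence (ex 355/em 500 nm) followed 20 min. IC50 by non-linear fit; Ki = IC50/(1+S/Km), assuming competitive inhibition.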

[2] = tested on: Hepatitis C virus; assay: Antiviral activity against HCV 1b replicon in Huh7 cells after 48 hrs; type: functional, organism-based, Hepacivirus hominis; settings: genotype 1b, Huh-7, 48 h
Method in brief: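 Huh-7 cells carrying a subgenomic genotype 1b replicon with firefly luciferase, kept under 0.5 mg/ml G418. Cells seeded at 1500 per well, dosed after 24 h with fivefold serial dilutions (DMSO ≤1% final), incubated 48 h, then lysed for luciferase read-out. EC50 is the concentration lowering luciferase signal 50% versus untreated control.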

[3] = Inhibition of human chymotrypsin
[4] = target: Cathepsin B (Homo sapiens, UniProt P07858); assay: Inhibition of human cathepsin B
[5] = Inhibition of human elastase

Structure (SMILES) | Ki [1] | EC50 [2] | Ki [3] | Ki [4] | Ki [5]
COc1ccc2c(O[C@H]3CC4C(=O)N(NC(=O)OC(C)(C)C)CCCCCCC=C[C@@H]5C[C@@]5(C(=O)O)NC(=O)[C@@H]4C3)cc(-c3ccccc3)nc2c1 (stereo partly specified) | > 10000 nM | > 10000 nM | – | – | –
COc1ccc2c(O[C@@H]3C[C@H]4C(=O)N[C@]5(C(=O)O)C[C@H]5/C=C\CCCCCN(N)C(=O)[C@@H]4C3)cc(-c3ccccc3)nc2c1 | 120 nM | > 10000 nM | – | – | –
COc1ccc2c(O[C@@H]3C[C@H]4C(=O)N[C@]5(C(=O)O)C[C@H]5C=CCCCCN(C)C(=O)[C@@H]4C3)cc(-c3ccccc3)nc2c1 | 44 nM | 2200 nM | – | – | –
COc1ccc2c(O[C@H]3C=C4C(=O)N(N)CCCCC/C=C\[C@@H]5C[C@@]5(C(=O)O)NC(=O)[C@@H]4C3)cc(-c3ccccc3)nc2c1 | 110 nM | 4500 nM | – | – | –
COc1ccc2c(O[C@@H]3C[C@H]4C(=O)N[C@]5(C(=O)O)C[C@H]5/C=C\CCCCCN(NC(=O)OC(C)(C)C)C(=O)[C@@H]4C3)cc(-c3ccccc3)nc2c1 | 710 nM | > 10000 nM | – | – | –
COc1ccc2c(O[C@@H]3C[C@H]4C(=O)N[C@]5(C(=O)O)C[C@H]5/C=C\CCCN(NC(=O)OC(C)(C)C)C(=O)[C@@H]4C3)cc(-c3ccccc3)nc2c1 | 130 nM | > 10000 nM | – | – | –
COc1ccc2c(O[C@H]3C[C@H]4C(=O)NCCCCC=C[C@@H]5C[C@@]5(C(=O)O)NC(=O)[C@@H]4C3)cc(-c3ccccc3)nc2c1 | 260 nM | > 10000 nM | – | – | –
COc1ccc2c(O[C@@H]3C[C@H]4C(=O)N[C@]5(C(=O)O)C[C@H]5C=CCCCCN(NC(=O)OC(C)(C)C)C(=O)[C@@H]4C3)cc(-c3ccccc3)nc2c1 | 31 nM | > 10000 nM | – | – | –
COc1ccc2c(O[C@@H]3C[C@H]4C(=O)N[C@]5(C(=O)NS(=O)(=O)C6CC6)C[C@H]5C=CCCCCN(NC(=O)OC(C)(C)C)C(=O)[C@@H]4C3)cc(-c3ccccc3)nc2c1 | 0.07 nM | 530 nM | – | – | –
COc1ccc2c(O[C@H]3C[C@H]4C(=O)NCCCCC=C[C@@H]5C[C@@]5(C(=O)NS(=O)(=O)C5CC5)NC(=O)[C@@H]4C3)cc(-c3ccccc3)nc2c1 | 2.2 nM | 4400 nM | – | – | –
COc1ccc2c(O[C@@H]3C[C@H]4C(=O)N[C@]5(C(=O)NS(=O)(=O)C6CC6)C[C@H]5C=CCCCCN(C)C(=O)[C@@H]4C3)cc(-c3ccccc3)nc2c1 | 0.41 nM | 9.1 nM | > 5000 nM | 2200 nM | > 5000 nM
COc1ccc2c(O[C@H]3CC4C(=O)N(N)CCCCCCC=C[C@@H]5C[C@@]5(C(=O)O)NC(=O)[C@@H]4C3)cc(-c3ccccc3)nc2c1 (stereo partly specified) | > 10000 nM | > 10000 nM | – | – | –
COc1ccc2c(O[C@@H]3C[C@H]4C(=O)N[C@]5(C(=O)O)C[C@H]5C=CCCCCN(N)C(=O)[C@@H]4C3)cc(-c3ccccc3)nc2c1 | 6 nM | 7600 nM | – | – | –
COc1ccc2c(O[C@@H]3C[C@H]4C(=O)N[C@]5(C(=O)NS(=O)(=O)C6CC6)C[C@H]5C=CCCCCN(N)C(=O)[C@@H]4C3)cc(-c3ccccc3)nc2c1 | 0.19 nM | 33 nM | – | – | –
